The values that follow come from ChEMBL document CHEMBL1124412, “Long acting dihydropyridine calcium antagonists. 2. 2-[2-Aminoheterocycloethoxy]methyl derivatives” (J Med Chem, 1989).

The species entered for one test is Cavia porcellus. In words: In vitro assessment of negative inotropy in the isolated Langendorff perfused guinea pig heart. Type of test: functional.
The species entered for a further test is Rattus norvegicus. The test can be described thus: Concentration required to inhibit calcium-induced constriction of potassium-depolarized rat aorta by 50%. In kind it is functional.
The next test relates to Canis familiaris. The test can be described thus: Percent decrease in coronary vascular resistance in dogs at 150 u/kg intravenous dose. Type of test: functional, Canis lupus familiaris. Put shortly: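 Anaesthetized beagle dogs were implanted with catheters for blood pressure, left ventricular pressure and intravenous dosing, and given 150 µg/kg i.v. Coronary blood flow was measured by hydrogen clearance with platinum electrodes in the coronary sinus and femoral artery, and cardiac output by thermodilution. Coronary vascular resistance was derived from these measurements, and the duration-of-action half-life was followed in hours.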

As a reminder, the IC50 is the concentration that inhibits the measured activity by half.

With `CCOC(=O)NC(=S)NCCOCC1=C(C(=O)OCC)C(c2cccc(Cl)c2Cl)/C(=C(\O)OC)C(C)=N1` (stereo unspecified), the pIC25 in the test filed under Cavia porcellus is reported as 6.2. For the same molecule, the IC50 in the test listed under Rattus norvegicus was 31.6 nM.

Consider `CCO/C(O)=C1\C(COCCNc2n[nH]c(N)n2)=NC(C)=C(C(=O)OC)C1c1cccc(Cl)c1Cl` (stereo unspecified), for which the “Decrease in CVR” value in the test on Canis familiaris was 70%. In the test filed under Cavia porcellus, this molecule displayed a pIC25 of 6.3. Besides, the IC50 in the test filed under Rattus norvegicus was 6.31 nM.

In the case of `CCO/C(O)=C1\C(COCCNc2n[s+]([O-])nc2OC)=NC(C)=C(C(=O)OC)C1c1cccc(Cl)c1Cl` (stereo unspecified), the pIC25 in the test filed under Cavia porcellus was found to be 7.1. In the test listed under Rattus norvegicus, the IC50 was 10 nM.

Consider `CCO/C(O)=C1\C(COCCNc2cc(Cl)ncn2)=NC(C)=C(C(=O)OC)C1c1cccc(Cl)c1Cl` (stereo unspecified), for which the pIC25 in the test listed under Cavia porcellus was determined as 7.7. In addition, the IC50 in the test listed under Rattus norvegicus was 12.6 nM.

As to `CCO/C(O)=C1\C(COCCNc2nc(O)cc(-c3ccccc3)n2)=NC(C)=C(C(=O)OC)C1c1cccc(Cl)c1Cl` (stereo unspecified), the pIC25 in the test filed under Cavia porcellus was determined as 6.9. Moreover, in the test filed under Rattus norvegicus, the IC50 was 7.94 nM.

Consider `CCO/C(O)=C1\C(COCCNc2ccnc(O)n2)=NC(C)=C(C(=O)OC)C1c1cccc(Cl)c1Cl` (stereo unspecified), for which the “Decrease in CVR” value with Canis familiaris is reported as 62%. The molecule further showed a pIC25 in the test listed under Cavia porcellus of 6.7. In the test filed under Rattus norvegicus, the IC50 is 1.58 nM.

For the molecule `CCO/C(O)=C1\C(COCCNc2n[s+]([O-])nc2N)=NC(C)=C(C(=O)OC)C1c1cccc(Cl)c1Cl` (stereo unspecified), in the test filed under Cavia porcellus, the pIC25 worked out at 7. The IC50 in the test filed under Rattus norvegicus is 15.8 nM.

For `CCO/C(O)=C1\C(C)=NC(COCCNc2n[nH]c(N)n2)=C(C(=O)OC)C1c1cccc(Cl)c1Cl` (stereo unspecified), the pIC25 in the test filed under Cavia porcellus is listed as 5.5. Moreover, the IC50 in the test listed under Rattus norvegicus was 100 nM.

Turning to `CCO/C(O)=C1\C(COCCNc2n[nH]c(N)n2)=NC(C)=C(C(=O)OC)C1c1cccc(Cl)c1` (stereo unspecified), the IC50 in the test filed under Rattus norvegicus is 126 nM.

With `CCO/C(O)=C1\C(COCCNc2n[nH]c(N)n2)=NC(C)=C(C(=O)OC)C1c1cccc(C(F)(F)F)c1Cl` (stereo unspecified), in the test listed under Cavia porcellus, the pIC25 is given as 6.3. Further, the IC50 in the test filed under Rattus norvegicus is 3.98 nM.

In turn, `CCO/C(O)=C1\C(COCCNc2cc(NC)ncn2)=NC(C)=C(C(=O)OC)C1c1cccc(Cl)c1Cl` (stereo unspecified) returned a pIC25 in the test filed under Cavia porcellus of 7.2. In the test listed under Rattus norvegicus, the IC50 was 3.16 nM.

As for `CCO/C(O)=C1\C(COCCNc2nccc(O)n2)=NC(C)=C(C(=O)OC)C1c1cccc(Cl)c1Cl` (stereo unspecified), in the test with Canis familiaris, the “Decrease in CVR” value amounted to 70%. The pIC25 in the test listed under Cavia porcellus is listed as 6.7. Further, in the test filed under Rattus norvegicus, the IC50 is 2.51 nM.

With `CCO/C(O)=C1\C(COCCNc2nc(O)cs2)=NC(C)=C(C(=O)OC)C1c1cccc(Cl)c1Cl` (stereo unspecified), the pIC25 in the test listed under Cavia porcellus is recorded as 6.1. Also, the IC50 in the test filed under Rattus norvegicus was 20 nM.

`CCO/C(O)=C1\C(COCCNc2n[nH]c(N)n2)=NC(C)=C(C(=O)OC)C1c1ccccc1Cl` (stereo unspecified) yielded a pIC25 in the test filed under Cavia porcellus of 6.2. Besides, the IC50 in the test filed under Rattus norvegicus is 20 nM.

On to `CCO/C(O)=C1\C(COCCNc2nccnc2NC)=NC(C)=C(C(=O)OC)C1c1cccc(Cl)c1Cl` (stereo unspecified), for which, in the test listed under Cavia porcellus, the pIC25 came to 7. In the test listed under Rattus norvegicus, the IC50 is 5.01 nM.

For `CCO/C(O)=C1\C(COCCNc2cc(O)ncn2)=NC(C)=C(C(=O)OC)C1c1cccc(Cl)c1Cl` (stereo unspecified), in the test listed under Cavia porcellus, the pIC25 is on record as 7.2. For the same molecule, in the test filed under Rattus norvegicus, the IC50 is 1.26 nM.

For `CCO/C(O)=C1\C(COCCNc2n[nH]c(O)n2)=NC(C)=C(C(=O)OC)C1c1cccc(Cl)c1Cl` (stereo unspecified), the pIC25 in the test filed under Cavia porcellus turned out to be 6.4. Moreover, the IC50 in the test listed under Rattus norvegicus was 10 nM.

Regarding `COC(=O)C1=C(C)NC(C)=C(C(=O)OC)C1c1ccccc1[N+](=O)[O-]` [NIFEDIPINE], in the test with Canis familiaris, the “Decrease in CVR” value came to 77%. In the test listed under Cavia porcellus, this molecule displayed a pIC25 of 7.5.

In the case of `CCO/C(O)=C1\C(COCCNc2nccnc2Cl)=NC(C)=C(C(=O)OC)C1c1cccc(Cl)c1Cl` (stereo unspecified), the pIC25 in the test filed under Cavia porcellus stood at 7.4. In the test listed under Rattus norvegicus, the IC50 was 2.51 nM.

`CCO/C(O)=C1\C(COCCNc2nc(N)n(C)n2)=NC(C)=C(C(=O)OC)C1c1cccc(Cl)c1Cl` (stereo unspecified) had a pIC25 in the test listed under Cavia porcellus of 6.8. The IC50 in the test listed under Rattus norvegicus is 3.98 nM.

In turn, `CCO/C(O)=C1\C(COCCNC2=NC(=O)C(C)(C)N2)=NC(C)=C(C(=O)OC)C1c1cccc(Cl)c1Cl` (stereo unspecified) returned a pIC25 in the test filed under Cavia porcellus of 6.2. The IC50 in the test filed under Rattus norvegicus was 20 nM.

`CCO/C(O)=C1\C(COCCNc2noc(N)n2)=NC(C)=C(C(=O)OC)C1c1cccc(Cl)c1Cl` (stereo unspecified): in the test with Canis familiaris, the “Decrease in CVR” value is recorded as 76%. The same molecule returned a pIC25 in the test filed under Cavia porcellus of 7.3. The IC50 in the test listed under Rattus norvegicus is 3.16 nM.

Molecule `CCO/C(O)=C1\C(COCC/N=C(/N)S)=NC(C)=C(C(=O)OC)C1c1cccc(Cl)c1Cl` (stereo unspecified) had a pIC25 in the test filed under Cavia porcellus of 7.2. Also, the IC50 in the test listed under Rattus norvegicus was 1 nM.

`CCO/C(O)=C1\C(COCCNc2n[nH]c(N)n2)=NC(C)=C(C(=O)OC)C1c1cccnc1Cl` (stereo unspecified) registered a pIC25 in the test listed under Cavia porcellus of 6. Also, in the test listed under Rattus norvegicus, the IC50 is 316 nM.
